# Bioassay records deposited in PubChem by several laboratories.
# Compounds with a hit are over-represented: about 1.5% of the library has one in this group of screens.
# LANA-H2A inh: blocks KSHV LANA binding to histone H2A/H2B. Q9QR71. actives 0.6% (n = 320,000). cell-free LANA-H2A/H2B peptide, fluorescence polarization. inhibition, % (test concentration not listed); in the data active means inhibition mostly above about 10%, no sharp cut-off; inactive means mostly below about 6.7%
# DSG3 Ab inh: human desmoglein-3 autoantibody binding inhibition. binding (percent of control), % at 10 µM. P32926. DSG3-coupled beads, scFv-anti-DSG3-GFP binding, flow cytometry; hits give low values. actives 0.48% (n = 310,000);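 active means binding more than 3 SD below its plate's average and above zero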;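 further: hits lower antibody fragment binding to DSG3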
# Arrestin-AP2 inh: blocks beta-arrestin peptide binding to AP2 adaptin | FITC-arrestin peptide / GST-AP2 beads, flow cytometry; AP2 beta2 appendage carries R879A mutation | inhibition, % at 10 µM | actives 0.31% (n = 340,000);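 active means inhibition above a set limit, near 3 SD of compounds lacking own fluorescence, cut at about 54% in these data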;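 further: plate controls were DMSO wells for no effect and 5 µM unlabelled arrestin peptide for full effect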
#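 Material – AP2 appendage R879A on GSH beads · Buffer or medium – PBS with 0.05% Tween 20 and 0.1% BSA · Probe or stimulus – fluorescein-tagged arrestin peptide at 50 nM final · Incubation – compound with beads 12 min RT, then probe 1 h RT · Detection – high-throughput flow cytometry of beads, ex 488, em 535 nm · Evaluation – percent response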
# HDAC3 inh: human HDAC3 inhibition; O15379; recombinant HDAC3, fluorogenic peptide/trypsin coupled, fluorescence; inhibition, % at 8.3 µM; actives 0.15% (n = 320,000); AID 2718; in the data active means inhibition above about 26%, passing the limit was not always enough
# Target sequence (O15379 whole entry, looked up): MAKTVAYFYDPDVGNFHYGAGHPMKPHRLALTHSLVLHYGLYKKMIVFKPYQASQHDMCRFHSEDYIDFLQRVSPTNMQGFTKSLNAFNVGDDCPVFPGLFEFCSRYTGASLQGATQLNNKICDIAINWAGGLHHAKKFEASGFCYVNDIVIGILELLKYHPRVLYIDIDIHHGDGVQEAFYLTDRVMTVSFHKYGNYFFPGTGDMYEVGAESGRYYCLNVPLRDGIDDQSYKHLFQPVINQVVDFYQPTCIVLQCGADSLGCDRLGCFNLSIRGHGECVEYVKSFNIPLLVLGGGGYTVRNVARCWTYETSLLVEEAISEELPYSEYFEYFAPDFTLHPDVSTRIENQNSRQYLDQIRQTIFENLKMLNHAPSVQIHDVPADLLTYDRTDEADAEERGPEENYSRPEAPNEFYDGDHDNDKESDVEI
# T cell modulator: T cell immune modulation candidate; response (vesicle binding), % at 7 µM; AID 2052; 2C CD8+ T cell-vesicle binding, flow cytometry; hits give low values; actives 0.068% (n = 330,000);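 active means response, share of CD8 T cells binding vesicles, and their 90th percentile fluorescence all below set limits, cut at about 80% in these data, passing the limit was not always enough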;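 further: values below 100% mean blocked vesicle binding to the CD8+ T cells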
#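 Incubation: binding step 1.5 h, 37 °C, antibody labelling 20 min, ice; system: murine 2C transgenic CD8+ T lymphocytes; technique: cytometric PE anti-B7-1 and Alexa647 anti-CD8 signals after 1% paraformaldehyde fixation; also added: QL9-charged Drosophila Ld/ICAM-1/B7-1 vesicles; control set: naked versus QL9-loaded vesicles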
# Arr-AP2 CP1: blocks beta-arrestin peptide binding to human AP2; shares compounds with Arrestin-AP2 inh; GST-AP2 beads, FITC arrestin peptide binding, flow cytometry; GST-fused beta2-adaptin appendage, R879A mutant; inhibition, % at 10 µM; actives 2% (n = 1,300);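 active means inhibition above a set limit, roughly 3 SD of non-fluorescent compound noise, cut at about 38% in these data; inactive means inhibition at or below that limit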;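 further: loss of bead fluorescence from 50 nM FITC arrestin peptide bound to appendage; 0% = negative control wells and 100% = excess unlabelled arrestin peptide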
# GST-FITC bead: disrupts GST binding to glutathione beads, arrestin-AP2 artifact | AID 588338 | shares compounds with Arrestin-AP2 inh | actives 2% (n = 1,300) | GST-fluorescein binding to GSH beads, fluorescence, counter-screen | inhibition, % at 10 µM;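 active means inhibition above 50%, about 3 SD of the inhibition seen with non-fluorescent compounds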;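 further: fluorescein maleimide labelled GST captured on 4 micron glutathione beads; higher means more loss of bead fluorescence from quenching or blocked binding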
# * = called active by the depositor; i = inactive; nt = no result shown.
SMILES,LANA-H2A inh,DSG3 Ab inh,Arrestin-AP2 inh,HDAC3 inh,T cell modulator,Arr-AP2 CP1,GST-FITC bead
CCOc1ncccc1C(=O)OCC(=O)NC1CCCCC1,-1,nt,-9,1,540,nt,nt
C#Cc1cccc(NC(=O)Cc2cccs2)c1,0,119,56*,-1,173,3,-8
COc1ccc(-c2nnn(CC(=O)Nc3ccc4c(c3)OCCO4)n2)cc1OC,3,nt,60*,2,170,11,3
Cc1c(NS(=O)(=O)c2cccc(C(=O)NCc3ccco3)c2)c(=O)n(-c2ccccc2)n1C,nt,92,95*,nt,nt,6,-9
COc1ccccc1C(=O)Nc1ccc(Oc2ncnc3sc(-c4ccccc4)cc23)cc1,4,97,-3,0,307,nt,nt
Cc1cc(NC(=O)c2cnn3c(C(F)(F)F)cc(-c4ccccc4)nc23)no1,6,98,0,7,352,3,-17
CCC1CCCCN1CCCNC(=O)C1CCC(=O)N1Cc1ccc(C)cc1 (stereo not drawn),-2,114,-4,-6,313,-5,0
CC[n+]1c(/C=C/Nc2ccccc2)oc2ccc(OC)cc21,-11,155,58*,7,277,-15,-2
c1ccc(CCNc2nnnn2-c2ccccc2)cc1,-1,108,4,0,254,nt,nt
Cc1ccc(C)c(N2CCN(c3ccncc3N)CC2)c1,-4,93,55*,nt,42,-3,-7
CCOC(=O)c1cc2c(nc1NC(=S)NCc1ccccc1)CCCC2,-2,114,103*,nt,101,-6,-2
CC1CC(C)CN(CCCNC(=O)c2ccc(CS(=O)(=O)Cc3ccccc3F)o2)C1 (stereo not drawn),-6,107,59*,-11,368,-3,-11
CN(CC(=O)Nc1ccc(F)cc1)C(=O)CN1C(=O)c2cccc([N+](=O)[O-])c2C1=O,5,97,-5,-6,979,nt,nt
O=C(Nc1ccccc1F)n1ncc2cc(Cl)ccc21,-3,87,62*,-11,240,-2,-4
CC(O)c1nc2ccccc2n1Cc1ccccc1 (stereo not drawn),-1,110,54*,2,112,-3,-6
Cc1ccccc1N1C(=O)C2ON(c3ccccc3)C(c3ccco3)C2C1=O (stereo not drawn),0,109,-4,0,248,nt,nt
COc1cccc(CNC(=O)c2nnn(CC(=O)Nc3cccc(C)c3)c2N)c1,1,92,-14,-16,i,nt,nt
Cc1cc(C)n(-c2ccc(C(=O)OC(C)C(=O)Nc3ccc(C(N)=O)cc3)cc2)n1 (stereo not drawn),nt,101,2,nt,nt,nt,nt
COCCN(C(=O)COC(=O)/C(=C/c1ccccc1)NC(C)=O)c1c(N)n(Cc2ccccc2)c(=O)[nH]c1=O,1,101,59*,2,299,10,-1
COc1ccc(S(=O)(=O)N2CCOCC2)cc1NC(=O)c1cccc(Cl)c1,0,100,-2,-15,728,nt,nt
CCc1cccc(OCCCCNCCCOC)c1,-1,82,25,-1,456,nt,nt
O=C(OCC(=O)N1CCc2ccccc2C1)c1ccc(O)cc1,-3,nt,-3,6,388,nt,nt
CC(Oc1ccc(C#N)cc1)C(=O)N1CC=C(c2ccccc2)CC1 (stereo not drawn),1,114,24,3,517,nt,nt
O=C(/C=C/c1ccccc1)NCCS(=O)(=O)N1CCN(c2ccccc2)CC1,2,101,55*,5,561,-4,-9
O=C(O)CCN1C(=O)C2C3C=CC(C2C1=O)C1C(=O)N(CCC(=O)O)C(=O)C31 (stereo not drawn),4,108,0,-1,319,nt,nt
SMILES,LANA-H2A inh,DSG3 Ab inh,Arrestin-AP2 inh,HDAC3 inh,T cell modulator,Arr-AP2 CP1,GST-FITC bead
C=CCN1C(=O)/C(=C/c2ccc(-c3ccc(F)cc3)o2)SC1=S,0,106,67*,0,372,10,20
Cc1c(C(=O)NCCN2CCCC(O)C2)oc2c(F)cccc12 (stereo not drawn),-2,114,58*,nt,340,-11,-3
CN(C)Cc1c(C(=O)N/N=C/c2cccc3ccccc23)nnn1-c1nonc1N,6,56*,-1,10,380,nt,nt
O=C1/C(=C\c2ccc(-c3ccccc3Cl)o2)SC(=S)N1CC1CCCO1 (stereo not drawn),2,102,73*,-9,142,42*,27
CCn1c(=O)n(CC)c2cc(N3CCCC3)c(NC(=O)c3cc(Br)ccc3OC)cc21,-5,nt,nt,-1,i,4,1
COc1ccc(NC(=O)CSCC(=O)Nc2ccc(S(=O)(=O)N3CCCCC3)cc2)cc1,3,106,57*,-4,221,-12,-8
CCn1nc(NC(=O)CC(C)C)c2cc3cccc(C)c3nc21,0,109,55*,-5,430,8,3
NS(=O)(=O)c1ccc2nc(NC(=O)Nc3ccccc3F)sc2c1,3,96,42,-1,i,nt,nt
Cc1ccc(C)c(N2CCN(C3CCCCC3NS(=O)(=O)c3ccccc3)CC2)c1 (stereo not drawn),-10,nt,57*,0,211,1,-15
Cc1cc(C)n(-c2ccc(NC(=O)C3CCCCN3C(=O)c3occc3C)cc2)n1 (stereo not drawn),-5,106,0,4,266,nt,nt
COC(=O)c1ccc(CN2CCC(CO)(Cc3ccccc3Cl)CC2)cc1,1,97,31,3,284,nt,nt
CC(=O)c1ccccc1NC(=O)CN1C(=O)NC2(CCCCCCC2)C1=O,nt,101,44,nt,nt,nt,nt
COc1ccc(Br)cc1CNC(=O)CCNC(=O)Cn1ccc2ccccc2c1=O,4,105,57*,2,171,1,0
O=C(CSc1nnc(-c2ccccc2)n1C1CCCCC1)N1CCCC1,0,97,-8,-5,419,nt,nt
C/C(=C1/SC(N2CCCC2)=NC1=O)c1ccc(Br)cc1,3,110,79*,9,189,-12,-6
CCn1c(=O)n(CC)c2cc(N3CCCC3)c(NC(=O)c3ccccc3C)cc21,8,103,4,5,489,21,-1
COc1ccc(C(C(=O)NC(C)(C)C)N(Cc2ccccc2)C(=O)CCC(=O)Nc2cc(C)on2)cc1 (stereo not drawn),-1,89,3,-3,262,nt,nt
CCOc1cccc(OCCCNCCCOC)c1,4,105,93*,-6,226,4,-6
CC(=O)N1CCN(c2ccc(NC(=O)c3ccc(OCc4ccccc4)cc3)cc2)CC1,3,110,100*,1,218,-12,-8
Cc1cc(C)c(-c2c(O)c3cccc4c3n(c2=O)CCC4)c(C)c1,1,103,1,-6,345,nt,nt
COc1ccccc1/C=N/NC(=O)c1ccc(CN2C(=O)c3cccc4cccc2c34)cc1,1,65*,8,-1,782,nt,nt
